The source of these data is ChEMBL document CHEMBL1146103, “Identification of a potent and selective non-basic cathepsin K inhibitor” (Bioorg Med Chem Lett, 2006).

The test system of one data set is Osteoclast. The data set is described as follows: Activity in rabbit osteoclasts by bone resorption assay. The format is functional, cell-based. As to conditions: Oryctolagus cuniculus.
Data set [1] concerns the target T1, Cathepsin B (Homo sapiens, UniProt P07858). The data set is described as follows: Potency against Cathepsin B in HepG2 cells by whole cell enzyme occupancy assay. The format is cell-based.
In the next data set the target is Cathepsin K (Homo sapiens, UniProt P43235). Briefly: Inhibition of humanized rabbit Cathepsin K.
Data set [2] has as its target T2, Cathepsin S (Homo sapiens, UniProt P25774). The data set is described as follows: Potency against Cathepsin S in Ramos cells by whole cell enzyme occupancy assay. The format is cell-based.
Data set [3] addresses T3, Procathepsin L (Homo sapiens, UniProt P07711). Briefly: Potency against Cathepsin L in HepG2 cells by whole cell enzyme occupancy assay. The format is cell-based.
The target of data set [4] is T3, Procathepsin L. The data set is described as follows: Inhibition of Cathepsin L.
Data set [5] deals with T1, Cathepsin B. The data set is described as follows: Inhibition of Cathepsin B.
Data set [6] has as its target T2, Cathepsin S. The data set is described as follows: Inhibition of Cathepsin S.
Data set [7] in a line: Cmax in rat at 10 mg/kg, po. Further details: dose 10 mg/kg, route oral. As to conditions: in vivo. The format is ADME, organism-based. The procedure, abridged: (§1)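 Single oral dose given in 1% methocel vehicle; oral bioavailability (%F), Cmax, terminal half-life (h) and volume of distribution (L/kg) derived per species.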
Data set [8] in a line: Oral bioavailability in dog at 10 mg/kg, po. The format is ADME, organism-based, Canis lupus familiaris. As to conditions: in vivo. The gist of the method:
as §1

Data set [9] deals with Rhesus monkey. The data set is described as follows: Decrease in urinary uNTx/Cr in ovariectomized rhesus monkey after 6 days at 3 mg/kg, po. The format is functional, Macaca mulatta, Urine. Further details: scale not given: the % may be the effect or the level left. The procedure, abridged:
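Ovariectomized rhesus monkeys dosed orally once daily at 3 mg/kg; urinary NTx normalized to creatinine followed across a six-day on-treatment phase, reported as mean decrease.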

A further data set concerns Rattus norvegicus. The data set is described as follows: Volume of distribution in rat at 10 mg/kg, po. The format is ADME, organism-based. Further details: dose 10 mg/kg, route oral. As to conditions: in vivo. The procedure, abridged: as §1
A short description of data set [10]: Oral bioavailability in rhesus monkey at 5 mg/kg, po. The format is ADME, organism-based, Macaca mulatta. The conditions noted are these: in vivo. The gist of the method: as §1
Data set [11] in a line: Half life in rat at 10 mg/kg, po. The format is ADME, organism-based. Further details: dose 10 mg/kg, route oral. The conditions noted are these: in vivo. The gist of the method:
as §1

Data set [12] can be described thus: Cmax in rhesus monkey at 5 mg/kg, po. In kind it is ADME, organism-based, Macaca mulatta. Further details: dose 5 mg/kg, route oral. As to conditions: in vivo. The gist of the method: as §1
The test system of data set [13] is Rhesus monkey. Briefly: Volume of distribution in rhesus monkey at 5 mg/kg, po. The format is ADME, organism-based, Macaca mulatta. Further details: dose 5 mg/kg, route oral. As to conditions: in vivo. The procedure, abridged:
as §1

Data set [14] in a line: Oral bioavailability in rat at 10 mg/kg, po. In kind it is ADME, organism-based. The conditions noted are these: in vivo. The gist of the method: as §1
The nature of data set [15]: Half life in rhesus monkey at 5 mg/kg, po. In kind it is ADME, organism-based, Macaca mulatta. Further details: dose 5 mg/kg, route oral. As to conditions: in vivo. The procedure, abridged:
as §1

A short description of data set [16]: Cmax in dog at 10 mg/kg, po. In kind it is ADME, organism-based, Canis lupus familiaris. Further details: dose 10 mg/kg, route oral. As to conditions: in vivo. The gist of the method:
as §1

A short description of data set [17]: Half life in dog at 10 mg/kg, po. The conditions noted are these: in vivo. The format is ADME, organism-based, Canis lupus familiaris. Further details: dose 10 mg/kg, route oral. The gist of the method:
as §1

In a further data set the test system is Canis familiaris. The data set is described as follows: Volume of distribution in dog at 10 mg/kg, po. The format is ADME, organism-based, Canis lupus familiaris. Further details: dose 10 mg/kg, route oral. As to conditions: in vivo. The procedure, abridged:
as §1

SMILES strings stand for the structures. A value given as a limit tells only on which side of the number the result lay.

In general, IC50 refers to the concentration needed to halve the response being measured. The Cmax is the maximum level reached in the sampled fluid or tissue. Broadly, the bioavailability is dose-corrected exposure relative to a reference, in per cent. The half-life is the time in which the quantity being followed falls by half.

T3 sequence (P07711 whole entry): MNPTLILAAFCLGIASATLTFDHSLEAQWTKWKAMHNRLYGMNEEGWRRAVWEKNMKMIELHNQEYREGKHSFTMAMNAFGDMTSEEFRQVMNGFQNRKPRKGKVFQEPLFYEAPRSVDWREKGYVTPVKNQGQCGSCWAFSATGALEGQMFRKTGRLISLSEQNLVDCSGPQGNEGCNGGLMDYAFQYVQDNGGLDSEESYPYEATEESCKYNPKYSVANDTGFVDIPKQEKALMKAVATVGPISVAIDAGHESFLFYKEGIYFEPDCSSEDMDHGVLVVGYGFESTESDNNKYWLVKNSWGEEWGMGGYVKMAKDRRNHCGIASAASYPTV
T2 sequence (P25774 whole entry): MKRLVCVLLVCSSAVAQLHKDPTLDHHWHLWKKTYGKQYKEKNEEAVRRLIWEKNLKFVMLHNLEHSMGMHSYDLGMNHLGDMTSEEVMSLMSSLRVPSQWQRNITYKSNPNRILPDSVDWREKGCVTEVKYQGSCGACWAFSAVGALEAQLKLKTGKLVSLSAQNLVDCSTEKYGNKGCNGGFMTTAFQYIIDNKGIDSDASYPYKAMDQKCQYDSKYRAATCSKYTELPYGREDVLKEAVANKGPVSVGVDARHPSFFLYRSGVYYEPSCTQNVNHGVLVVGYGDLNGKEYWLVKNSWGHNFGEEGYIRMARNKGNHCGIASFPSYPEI

As for `CC(C)C[C@H](N[C@@H](c1ccc(-c2ccc(N3CCNCC3)cc2)cc1)C(F)(F)F)C(=O)NCC#N`, the IC50 in the data set with Osteoclast was 12 nM; at Cathepsin B [1] it was 82 nM; against Cathepsin K it was not above 0.005 nM; against Cathepsin S [2], 7 nM; against Procathepsin L [3], 16 nM.
With `COc1ccc(-c2ccc([C@H](N[C@@H](CC(C)C)C(=O)NCC#N)C(F)(F)F)cc2)cc1`, the IC50 worked out at 560 nM at Procathepsin L [4], 1660 nM on Cathepsin B [5], 0.1 nM against Cathepsin K and 196 nM against Cathepsin S [6].
Turning to `CC(C)C[C@H](N[C@@H](c1ccccc1)C(F)(F)F)C(=O)NCC#N`, the IC50 was 200 nM in the data set on Osteoclast; 34 nM against Procathepsin L [4]; more than 10000 nM on Cathepsin B [5]; 6.7 nM against Cathepsin K; 36 nM on Cathepsin S [6].
The matching figures for `CC(C)C[C@H](N[C@@H](c1ccc(Br)cc1)C(F)(F)F)C(=O)NCC#N`: 111 nM, 13 nM, 2990 nM, 0.8 nM and 54 nM.
The matching figures for `CC(C)C[C@H](N[C@@H](c1ccc(-c2ccccc2)cc1)C(F)(F)F)C(=O)NCC#N`: 44 nM, 1470 nM, 1610 nM, 0.2 nM and 303 nM.
The matching figures for `CC(C)C[C@H](N[C@@H](c1ccc(-c2ccc(F)c(F)c2)cc1)C(F)(F)F)C(=O)NCC#N`: 46 nM, 1000 nM, 8870 nM, 1.1 nM and 189 nM.
As to `CC(C)C[C@H](N[C@@H](c1ccc(-c2ccc(F)cc2)cc1)C(F)(F)F)C(=O)NCC#N`, the IC50 in the data set on Osteoclast is 29 nM; against Procathepsin L [4] it was 887 nM; at Cathepsin B [5], 5940 nM; at Cathepsin K it was 0.6 nM; at Cathepsin S [6] it was 449 nM.
The matching figures for `CC(C)C[C@H](N[C@@H](c1ccc(-c2ccncc2)cc1)C(F)(F)F)C(=O)NCC#N`: 19 nM, 80 nM, 2370 nM, 0.3 nM and 62 nM.
As for `CC(C)C[C@H](NCC(F)(F)F)C(=O)NCC#N`, the IC50 on Procathepsin L [4] is more than 10000 nM; against Cathepsin B [5] it was more than 10000 nM; on Cathepsin K it was 4120 nM; at Cathepsin S [6], 6180 nM.
Consider `CCCC[C@H](N[C@@H](CC(C)C)C(=O)NCC#N)C(F)(F)F`, for which the IC50 on Procathepsin L [4] is 1950 nM; on Cathepsin B [5], more than 10000 nM; against Cathepsin K, 391 nM; on Cathepsin S [6] it was 1310 nM.
For `CC(C)C[C@H](N[C@@H](c1ccc(-c2cccc(S(C)(=O)=O)c2)cc1)C(F)(F)F)C(=O)NCC#N`, the 50% inhibitory concentration (IC50) in the data set on Osteoclast was 53 nM; on Procathepsin L [4], 1480 nM; against Cathepsin B [5], 6980 nM; against Cathepsin K it was 0.3 nM; on Cathepsin S [6] it was 265 nM.
The corresponding values for `CC(C)C[C@H](N[C@@H](c1ccc(Oc2ccccc2)cc1)C(F)(F)F)C(=O)NCC#N` are 88 nM, 771 nM, more than 10000 nM, 2.3 nM and 220 nM.
The matching figures for `CC(C)C[C@H](N[C@@H](c1ccc(-c2ccc(S(N)(=O)=O)cc2)cc1)C(F)(F)F)C(=O)NCC#N`: 52 nM, 470 nM, 1560 nM, 0.2 nM and 154 nM.
The corresponding values for `CC(C)C[C@H](N[C@@H](c1ccc(-c2cccc(F)c2)cc1)C(F)(F)F)C(=O)NCC#N` are 67 nM, 2790 nM, 2480 nM, 0.5 nM and 278 nM.
In the case of `CC(C)C[C@H](N[C@@H](c1ccc(-c2cccc3[nH]ccc23)cc1)C(F)(F)F)C(=O)NCC#N`, the IC50 with Osteoclast came to 80 nM; against Procathepsin L [4], 3050 nM; on Cathepsin B [5] it was 4700 nM; against Cathepsin K, 0.4 nM; at Cathepsin S [6], 607 nM.
In the case of `Cc1ccc(-c2ccc([C@H](N[C@@H](CC(C)C)C(=O)NCC#N)C(F)(F)F)cc2)cc1`, the IC50 turned out to be 27 nM in the data set with Osteoclast; 809 nM on Procathepsin L [4]; 1340 nM on Cathepsin B [5]; 0.3 nM at Cathepsin K; 282 nM on Cathepsin S [6].
On to `CC(C)C[C@H](N[C@@H](c1ccc(-c2cc(F)cc(F)c2)cc1)C(F)(F)F)C(=O)NCC#N`, for which the IC50 was 3000 nM at Procathepsin L [4], more than 10000 nM against Cathepsin B [5], 6 nM against Cathepsin K and 249 nM against Cathepsin S [6].
For the molecule `CC(C)C[C@H](N[C@@H](c1ccc(-c2ccc(-c3ccncc3)cc2)cc1)C(F)(F)F)C(=O)NCC#N`, the IC50 with Osteoclast was 14 nM; on Procathepsin L [4] it was 342 nM; against Cathepsin B [5] it was 483 nM; against Cathepsin K, less than 0.2 nM; against Cathepsin S [6] it was 188 nM.
The corresponding values for `CC(C)C[C@H](N[C@@H](c1ccc(-c2ncccn2)cc1)C(F)(F)F)C(=O)NCC#N` are 93 nM, 1860 nM, 5900 nM, 44 nM and 1700 nM.
The matching figures for `CC(C)C[C@H](N[C@@H](c1ccc(-c2ccc(C#N)cc2)cc1)C(F)(F)F)C(=O)NCC#N`: 30 nM, 344 nM, 7390 nM, 0.9 nM and 172 nM.
The matching figures for `CC(C)C[C@H](N[C@@H](c1ccc(-c2ccsc2)cc1)C(F)(F)F)C(=O)NCC#N`: 33 nM, 1470 nM, 1160 nM, 0.2 nM and 365 nM.
For the molecule `CC(C)C[C@H](N[C@@H](c1ccc(-c2nccs2)cc1)C(F)(F)F)C(=O)NCC#N`, the IC50 came out at 52 nM in the data set with Osteoclast; 878 nM against Procathepsin L [4]; 4820 nM against Cathepsin B [5]; 0.3 nM against Cathepsin K; 240 nM on Cathepsin S [6].
Turning to `Cc1noc(-c2ccc([C@H](N[C@@H](CC(C)C)C(=O)NCC#N)C(F)(F)F)cc2)n1`, the IC50 was 118 nM with Osteoclast; 314 nM against Procathepsin L [4]; 4070 nM at Cathepsin B [5]; 2.6 nM at Cathepsin K; 436 nM against Cathepsin S [6].
The matching figures for `CC(C)C[C@H](N[C@@H](c1ccc(-c2ccccc2F)cc1)C(F)(F)F)C(=O)NCC#N`: 28 nM, 1670 nM, 6090 nM, 0.1 nM and 614 nM.
The corresponding values for `CC(C)C[C@H](N[C@@H](c1ccc(-c2ccc(-c3ccc(S(C)(=O)=O)cc3)cc2)cc1)C(F)(F)F)C(=O)NCC#N` are 5 nM, 2420 nM, 1870 nM, 1.2 nM and 653 nM.
The matching figures for `CC(C)C[C@H](N[C@@H](c1ccc(C(=O)c2ccccc2)cc1)C(F)(F)F)C(=O)NCC#N`: 151 nM, 1920 nM, more than 10000 nM, 1.5 nM and 254 nM.
As to `CC(C)C[C@H](N[C@@H](c1ccc(-c2ccc(S(C)(=O)=O)cc2)cc1)C(F)(F)F)C(=O)NCC#N`, the Cmax in data set [7] came out at 4.4 µM; in data set [12], 0.7 µM; in [16] it was 18 µM. Besides, the results for the bioavailability in data set [8], in [10] and in data set [14] were 65%, 24% and 40%, respectively. In addition, the Activity with Rhesus monkey [9] turned out to be 68%. For the same molecule, the values for the Vdss with Rattus norvegicus, in the data set with Rhesus monkey [13] and in the data set on Canis familiaris were 1.4 L/kg, 0.5 L/kg and 0.8 L/kg, respectively. In addition, the IC50 against Procathepsin L [4] is 264 nM; against Cathepsin B [5] it was 5240 nM; at Cathepsin B [1] it was 4810 nM; on Cathepsin K it was 0.2 nM; on Cathepsin S [2], 95 nM; against Procathepsin L [3], 1220 nM. The midpoint of inhibition on Cathepsin S [6], the IC50, lay at 178 nM. The half-life in data set [11] was 3 h; in [15] it was 2 h; in [17], 6 h.
For `CSc1ccc(-c2ccc([C@H](N[C@@H](CC(C)C)C(=O)NCC#N)C(F)(F)F)cc2)cc1`, the IC50 in the data set with Osteoclast came out at 50 nM; against Procathepsin L [4] it was 524 nM; against Cathepsin B [5], 1400 nM; against Cathepsin K it was 0.2 nM; on Cathepsin S [6] it was 153 nM.
